Experimental data as given in ChEMBL document CHEMBL1132974 (J Med Chem, 2000).
Where “and” joins values, the source holds several entries; their conditions need not be identical. Equal entries are not always repeated. Each block holds one compound with its values, some of them ahead of it.

Columns and labels:
[1] = biological target: Muscarinic acetylcholine receptor M3 (Cavia porcellus, UniProt Q8VH26); assay: Compound was evaluated for its antagonist affinity towards Muscarinic acetylcholine receptor M3 of guinea pig; type: functional; settings: read-out: pA2 (converted)
Sequence of Muscarinic acetylcholine receptor M3 (Q8VH26 whole entry): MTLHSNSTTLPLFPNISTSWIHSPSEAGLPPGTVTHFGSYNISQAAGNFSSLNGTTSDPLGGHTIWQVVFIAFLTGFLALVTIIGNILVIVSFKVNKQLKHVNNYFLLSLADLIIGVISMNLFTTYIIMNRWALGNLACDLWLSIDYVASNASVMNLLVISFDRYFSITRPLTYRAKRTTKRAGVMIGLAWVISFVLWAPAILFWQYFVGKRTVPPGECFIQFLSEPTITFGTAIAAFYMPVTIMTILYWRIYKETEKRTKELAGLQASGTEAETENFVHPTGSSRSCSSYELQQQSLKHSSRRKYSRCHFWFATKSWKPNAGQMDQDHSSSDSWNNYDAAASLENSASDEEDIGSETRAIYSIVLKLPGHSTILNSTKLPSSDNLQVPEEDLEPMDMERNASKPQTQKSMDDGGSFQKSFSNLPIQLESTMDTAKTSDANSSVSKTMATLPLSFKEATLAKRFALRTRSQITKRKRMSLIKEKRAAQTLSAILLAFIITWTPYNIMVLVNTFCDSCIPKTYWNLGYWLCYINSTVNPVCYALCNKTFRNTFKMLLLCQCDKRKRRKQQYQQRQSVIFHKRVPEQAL
Outline: (§1)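 Functional antagonism assays in guinea-pig tissues, each run with 1 µM mepyramine present: M3 (whole ileum), β1 (right atrium), 5-HT1B (iliac artery), 5-HT3 (quiescent ileal longitudinal muscle with myenteric plexus). Results are given as apparent pA2, or pD'2 when only curve depression occurred.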

[2] = biological target: T1, Histamine H1 receptor (Cavia porcellus, UniProt P31389); assay: Effective concentration for agonist activity in guinea pig ileum whole segment; type: functional, tissue-based
T1 sequence (P31389 whole entry): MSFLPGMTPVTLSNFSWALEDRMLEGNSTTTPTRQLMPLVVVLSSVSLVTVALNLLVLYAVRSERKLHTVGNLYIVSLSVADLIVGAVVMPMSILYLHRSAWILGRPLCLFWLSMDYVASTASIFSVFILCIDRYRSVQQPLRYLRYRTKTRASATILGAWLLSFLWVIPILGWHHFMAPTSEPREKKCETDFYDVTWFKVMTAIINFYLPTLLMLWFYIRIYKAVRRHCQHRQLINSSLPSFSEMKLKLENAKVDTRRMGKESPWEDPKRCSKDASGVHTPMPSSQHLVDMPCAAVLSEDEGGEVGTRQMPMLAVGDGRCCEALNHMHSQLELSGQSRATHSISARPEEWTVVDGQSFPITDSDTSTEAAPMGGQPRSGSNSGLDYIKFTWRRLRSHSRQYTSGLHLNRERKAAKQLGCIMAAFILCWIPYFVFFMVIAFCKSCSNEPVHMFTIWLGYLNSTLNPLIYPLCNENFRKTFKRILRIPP

[3] = biological target: Histamine H1 receptor (Cavia porcellus) (UniProt P31389); assay: Negative logarithm of receptor dissociation constant Kp was reported in guinea pig ileum whole segment; type: functional, tissue-based
Sequence of Histamine H1 receptor (Cavia porcellus) (P31389 whole entry): as above
Outline: (§2)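 Guinea-pig ileum (0.1 µM atropine, 37 °C Tyrode's). […] Where several partial-agonist concentrations were used, the overall value comes from a Kaumann-Marano plot with slope constrained to unity.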

[4] = biological target: Histamine H2 receptor (Cavia porcellus, UniProt P47747); assay: Compound was evaluated for its antagonist affinity towards Histamine H2 receptor of guinea pig; type: functional; settings: read-out: pA2 (converted)
Sequence of Histamine H2 receptor (P47747 whole entry): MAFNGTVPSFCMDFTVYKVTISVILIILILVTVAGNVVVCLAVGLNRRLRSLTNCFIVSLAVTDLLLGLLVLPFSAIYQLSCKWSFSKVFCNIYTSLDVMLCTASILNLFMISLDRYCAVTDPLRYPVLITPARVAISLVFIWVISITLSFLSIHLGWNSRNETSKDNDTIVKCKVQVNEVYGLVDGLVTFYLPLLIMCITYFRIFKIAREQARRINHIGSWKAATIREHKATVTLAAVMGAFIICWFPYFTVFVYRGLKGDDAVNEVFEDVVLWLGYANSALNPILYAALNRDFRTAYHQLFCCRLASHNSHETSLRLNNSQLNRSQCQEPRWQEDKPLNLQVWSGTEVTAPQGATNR

[5] = biological target: T2, Histamine H1 receptor (Rattus norvegicus, UniProt P31390); assay: Effective concentration for agonism activity in relaxed rat aortic rings with intact endothelium, submaximally precontracted with 15.8 nM U-46,619; type: functional, tissue-based, Aorta
T2 sequence (P31390 whole entry): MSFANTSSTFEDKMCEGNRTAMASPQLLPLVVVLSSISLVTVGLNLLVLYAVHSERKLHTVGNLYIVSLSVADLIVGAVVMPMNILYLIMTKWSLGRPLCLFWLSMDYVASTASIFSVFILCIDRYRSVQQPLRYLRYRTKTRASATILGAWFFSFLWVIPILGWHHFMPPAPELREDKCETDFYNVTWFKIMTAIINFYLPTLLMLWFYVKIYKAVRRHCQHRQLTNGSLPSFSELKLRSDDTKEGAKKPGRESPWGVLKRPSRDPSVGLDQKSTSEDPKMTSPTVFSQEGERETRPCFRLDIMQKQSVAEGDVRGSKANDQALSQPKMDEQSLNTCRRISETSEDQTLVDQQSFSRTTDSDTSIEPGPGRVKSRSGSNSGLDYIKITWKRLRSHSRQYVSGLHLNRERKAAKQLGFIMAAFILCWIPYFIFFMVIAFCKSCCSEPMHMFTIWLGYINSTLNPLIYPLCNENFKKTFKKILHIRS

[6] = biological target: T1, Histamine H1 receptor; assay: Antagonism of guinea pig ileum contraction at 100 nM mepyramine; type: functional, tissue-based; settings: read-out: pA2 (converted)
Outline: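 Guinea-pig whole ileal segments (2.0–2.5 cm), isotonic, preload 0.5 g, Tyrode's at 37 °C, 95% O2/5% CO2, with 0.1 µM atropine throughout. […] Apparent pA2 = −log c + log(r−1); full pA2 from Schild plot, slope fixed at 1.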

[7] = biological target: Histamine H1 receptor (Rattus norvegicus) (UniProt P31390); assay: The compound was evaluated for intrinsic activity in relaxed rat aortic rings with intact endothelium, submaximally precontracted with 15.8 nM U-46,619; type: functional, tissue-based; parameters: unit not given here; settings: Aorta
Target sequence in this assay (P31390 whole entry): as above

[8] = biological target: Histamine H1 receptor (Rattus norvegicus) (UniProt P31390); assay: Compound was evaluated for mepyramine antagonism effects in rat aorta (relaxation) at a mepyramine concentration of 100 nM; settings: read-out: pA2 (converted)
Target sequence in this assay (P31390 whole entry, looked up): as the sequence (P31390 whole entry) above

[9] = biological target: Histamine H3 receptor (Cavia porcellus, UniProt Q9JI35); assay: Compound was evaluated for its antagonist affinity towards Histamine H3 receptor of guinea pig; type: functional; settings: read-out: pA2 (converted)
Sequence of Histamine H3 receptor (Q9JI35 whole entry): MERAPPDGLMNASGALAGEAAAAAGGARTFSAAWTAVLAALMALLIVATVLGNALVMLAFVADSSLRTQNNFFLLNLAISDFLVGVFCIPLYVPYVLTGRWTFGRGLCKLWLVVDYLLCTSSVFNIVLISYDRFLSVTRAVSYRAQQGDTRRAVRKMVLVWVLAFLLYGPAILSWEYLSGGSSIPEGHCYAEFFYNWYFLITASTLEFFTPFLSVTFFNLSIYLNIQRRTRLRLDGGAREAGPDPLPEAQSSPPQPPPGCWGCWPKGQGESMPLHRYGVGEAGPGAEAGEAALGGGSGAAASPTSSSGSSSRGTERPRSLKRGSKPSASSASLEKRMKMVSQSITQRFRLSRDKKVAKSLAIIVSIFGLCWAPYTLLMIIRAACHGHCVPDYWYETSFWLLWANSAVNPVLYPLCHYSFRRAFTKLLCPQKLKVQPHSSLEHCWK
Outline: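 Electrically stimulated guinea-pig ileal longitudinal muscle with myenteric plexus, isometric (7.5 mN). Cumulative (R)-α-methylhistamine curves were run with and without test compound (20 min), with 1 µM mepyramine present. Values were apparent pA2, or pD'2 where curves were depressed.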

[10] = biological target: T1, Histamine H1 receptor; assay: Effective concentration for agonism activity in endothelium-denuded guinea pig aortic segment; type: functional, tissue-based, Aorta
Outline: (§3)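 Guinea-pig thoracic aortic rings (2–4 mm), endothelium rubbed off, isometric (10 mN), modified Krebs-Henseleit (1.80 mM Ca2+), 37 °C. Cimetidine, corticosterone and cocaine (30 µM each), prazosin and yohimbine (0.3 µM each) and propranolol (0.1 µM) were present. […] The pEC50 shift was corrected using untreated control preparations.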

[11] = biological target: Histamine H1 receptor (Cavia porcellus) (UniProt P31389); assay: Intrinsic activity was reported in guinea pig ileum whole segment.; type: functional, tissue-based
[12] = biological target: Histamine H1 receptor (Cavia porcellus) (UniProt P31389); assay: Negative logarithm of receptor dissociation constant Kp was reported; type: functional; outline: as §2
[13] = biological target: Histamine H1 receptor (Cavia porcellus) (UniProt P31389); assay: Relative potency in guinea pig ileum whole segment; value ranges from 0.4 to 0.6; type: functional, tissue-based
[14] = biological target: Histamine H1 receptor (Cavia porcellus) (UniProt P31389); settings: 10 uM
[15] = biological target: Histamine H1 receptor (Cavia porcellus) (UniProt P31389); assay: Intrinsic activity was reported in endothelium-denuded guinea pig(pre contracted with PGF-2 alpha) at a concentration of 10 uM; type: functional
Outline: (§4)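 Endothelium-denuded guinea-pig aortic rings, set up as in the contraction assay, challenged twice with PGF2α (10 µM). Rings were precontracted with a threshold PGF2α level (usually 0.4–1.5 µM, 10–20% of the 10 µM response).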

[16] = biological target: T2, Histamine H1 receptor; assay: Relative potency was recorded in relaxed rat aortic rings with intact endothelium, submaximally precontracted with 15.8 nM U-46,619 value; type: functional, tissue-based, Aorta; settings: read-out: pA2 (converted)
[17] = biological target: T1, Histamine H1 receptor; assay: Relative potency was recorded in endothelium-denuded guinea pig(pre contracted with PGF-2 alpha); value ranges from 5.76 to 6.40; type: functional; settings: read-out: pA2 (converted); outline: as §4
[18] = biological target: T1, Histamine H1 receptor; assay: Relative potency was recorded in endothelium-denuded guinea pig; value ranges from 5.75 to 6.25; type: functional; settings: read-out: pA2 (converted); outline: as §3
[19] = biological target: 5-hydroxytryptamine receptor 2A (Rattus norvegicus, UniProt P14842); assay: Compound was evaluated for its antagonist affinity towards 5-hydroxytryptamine 2A receptor of rat; type: functional; settings: read-out: pA2 (converted)
Sequence of 5-hydroxytryptamine receptor 2A (P14842 whole entry): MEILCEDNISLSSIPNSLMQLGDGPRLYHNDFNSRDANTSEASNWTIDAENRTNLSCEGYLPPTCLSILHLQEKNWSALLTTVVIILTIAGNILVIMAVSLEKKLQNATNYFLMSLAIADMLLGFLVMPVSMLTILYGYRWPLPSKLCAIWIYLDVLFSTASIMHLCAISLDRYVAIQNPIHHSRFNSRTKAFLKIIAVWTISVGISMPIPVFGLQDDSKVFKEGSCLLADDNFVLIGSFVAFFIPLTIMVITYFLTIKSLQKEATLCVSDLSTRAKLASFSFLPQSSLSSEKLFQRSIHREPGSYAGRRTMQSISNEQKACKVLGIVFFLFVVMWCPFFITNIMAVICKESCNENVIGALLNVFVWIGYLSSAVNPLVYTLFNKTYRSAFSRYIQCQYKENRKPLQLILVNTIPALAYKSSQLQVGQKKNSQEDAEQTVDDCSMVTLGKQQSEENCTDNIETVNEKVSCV
Outline: (§5)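 Functional antagonism in rat tissues: α1D (thoracic aorta), 5-HT2A (tail artery), 5-HT4 (oesophageal tunica muscularis mucosae). Results are given as apparent pA2 from single-concentration rightward shifts, or pD'2 when only curve depression occurred.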

[20] = biological target: 5-hydroxytryptamine receptor 1B (Cavia porcellus); assay: Compound was evaluated for its antagonist affinity towards 5-hydroxytryptamine 1B receptor of guinea pig; settings: read-out: pA2 (converted)
[21] = biological target: 5-hydroxytryptamine receptor 4 (Rattus norvegicus, UniProt Q62758); assay: Compound was evaluated for its antagonist affinity towards 5-hydroxytryptamine 4 receptor of rat; type: functional; settings: read-out: pA2 (converted); outline: as §5
Sequence of 5-hydroxytryptamine receptor 4 (Q62758 whole entry): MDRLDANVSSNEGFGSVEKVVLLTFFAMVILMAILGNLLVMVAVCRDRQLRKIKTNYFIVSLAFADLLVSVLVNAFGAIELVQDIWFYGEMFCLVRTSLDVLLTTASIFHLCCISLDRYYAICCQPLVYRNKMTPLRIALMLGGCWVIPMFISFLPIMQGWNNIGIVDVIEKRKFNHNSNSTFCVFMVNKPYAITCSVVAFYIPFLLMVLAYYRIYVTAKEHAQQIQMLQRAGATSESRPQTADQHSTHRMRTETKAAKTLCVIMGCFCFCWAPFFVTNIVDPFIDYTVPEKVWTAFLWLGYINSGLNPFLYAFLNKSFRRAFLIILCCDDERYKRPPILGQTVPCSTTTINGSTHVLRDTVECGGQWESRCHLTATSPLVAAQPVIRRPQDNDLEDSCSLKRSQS

[22] = biological target: T1, Histamine H1 receptor; assay: Compound was evaluated for mepyramine antagonism effects in guinea pig aorta (contraction) at a mepyramine concentration of 100 nM; type: functional, tissue-based; settings: read-out: pA2 (converted)
Outline: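 Guinea-pig aortic rings with endothelium damaged, isometric (10 mN), 37 °C Krebs-Henseleit. Agonist curves were run with mepyramine (100 nM, about 60 min) after threshold PGF2α precontraction. Apparent pA2 = −log c + log(r−1).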

[23] = biological target: T2, Histamine H1 receptor; assay: Compound was evaluated for mepyramine antagonism effects in rat aorta (relaxation) at a mepyramine concentration of 100 nM; type: functional, tissue-based; settings: read-out: pA2 (converted)
[24] = biological target: Beta-1 adrenergic receptor (Cavia porcellus, UniProt B0FL73); assay: Compound was evaluated for its antagonist affinity towards Beta-1 adrenergic receptor of guinea pig; type: functional; settings: read-out: pA2 (converted); outline: as §1
Sequence of Beta-1 adrenergic receptor (B0FL73 whole entry): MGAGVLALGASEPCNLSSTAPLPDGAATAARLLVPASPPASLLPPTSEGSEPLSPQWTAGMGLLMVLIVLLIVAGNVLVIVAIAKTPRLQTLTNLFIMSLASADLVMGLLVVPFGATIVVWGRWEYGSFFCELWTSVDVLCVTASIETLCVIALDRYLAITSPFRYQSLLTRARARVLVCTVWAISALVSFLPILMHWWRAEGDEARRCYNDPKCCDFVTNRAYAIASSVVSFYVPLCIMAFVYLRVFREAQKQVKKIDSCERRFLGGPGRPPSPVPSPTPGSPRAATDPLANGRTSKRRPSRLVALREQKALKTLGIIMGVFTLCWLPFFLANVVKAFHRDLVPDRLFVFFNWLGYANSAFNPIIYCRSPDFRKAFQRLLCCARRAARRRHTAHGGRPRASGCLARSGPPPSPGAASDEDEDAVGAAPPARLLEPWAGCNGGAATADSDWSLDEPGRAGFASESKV

[25] = biological target: T1, Histamine H1 receptor; assay: Effective concentration for agonism activity in Endothelium-Denuded guinea pig aortic segment; type: functional, tissue-based, Aorta; outline: as §3
[26] = biological target: T3, Alpha-1D adrenergic receptor (Rattus norvegicus, UniProt P23944); assay: Compound was evaluated for its antagonist affinity towards Alpha-1D adrenergic receptor of rat; type: functional; settings: read-out: pA2 (converted); outline: as §5
T3 sequence (P23944 whole entry): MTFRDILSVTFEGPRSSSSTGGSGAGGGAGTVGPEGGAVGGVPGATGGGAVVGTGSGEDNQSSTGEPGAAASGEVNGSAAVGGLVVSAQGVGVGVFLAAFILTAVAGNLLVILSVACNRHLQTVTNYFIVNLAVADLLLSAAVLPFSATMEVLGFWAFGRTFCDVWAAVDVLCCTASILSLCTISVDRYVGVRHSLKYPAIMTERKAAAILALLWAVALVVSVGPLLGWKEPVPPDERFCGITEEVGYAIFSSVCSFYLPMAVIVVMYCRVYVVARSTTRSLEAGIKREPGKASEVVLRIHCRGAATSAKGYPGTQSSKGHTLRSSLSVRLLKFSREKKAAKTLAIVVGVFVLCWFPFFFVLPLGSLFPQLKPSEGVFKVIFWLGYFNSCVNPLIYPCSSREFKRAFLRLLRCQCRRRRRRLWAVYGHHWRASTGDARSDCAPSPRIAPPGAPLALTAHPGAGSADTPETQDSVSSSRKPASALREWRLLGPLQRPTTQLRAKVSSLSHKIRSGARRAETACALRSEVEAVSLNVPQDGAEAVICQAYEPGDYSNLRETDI

[27] = biological target: Serotonin 3 (5-HT3) receptor; assay: Compound was evaluated for its antagonist affinity towards 5-hydroxytryptamine 3 receptor of guinea pig; type: functional, Cavia porcellus; outline: as §1
[28] = biological target: Histamine H1 receptor (Cavia porcellus) (UniProt P31389); assay: concentration of mepyramine was determined; type: functional
[29] = species: Cavia porcellus; assay: Mepyramine concentration required to antagonise histaprodifens compound induced effects in guinea pig or rat assays; type: functional, organism-based
[30] = biological target: Histamine H1 receptor (Cavia porcellus) (UniProt P31389); assay: Intrinsic activity of the compounddwas reported in guinea pig ileum whole segment; type: functional, tissue-based
[31] = biological target: Histamine H1 receptor (Cavia porcellus) (UniProt P31389); assay: Relative potency in guinea pig ileum whole segment; value ranges from 4 to 15; type: functional, tissue-based
[32] = biological target: T2, Histamine H1 receptor; assay: Compound was evaluated for mepyramine antagonism effects in rat aorta (relaxation) at a mepyramine concentration of 100 nM; settings: read-out: pA2 (converted)

Structure (SMILES): NCCc1c[nH]c(CC(c2ccccc2)c2ccccc2)n1
EC50 [2]: 40.7 µM
Emax [11]: 50
pKp [12]: 3.87
Relative potency [13]: 0.5

Structure (SMILES): NCCc1c[nH]c(CCCCC(c2ccccc2)c2ccccc2)n1
Emax [14]: 0
Emax [15]: 0
Kb [16]: 1.07 µM
Kb [17]: 0.832 µM
Kb [18]: 1 µM

Structure (SMILES): CNCCc1c[nH]c(CCC(c2ccccc2)c2ccccc2)n1
pA2 [27]: < 5.8
pKp [3]: 6.45
Concentration [28]: 0.003 µM and 0.005 µM
Concentration [29]: 0.1 µM
Emax [7]: 55

Structure (SMILES): NCCc1c[nH]c(C(c2ccccc2)c2ccccc2)n1
EC50 [2]: 2.57 µM
Emax [30]: 28
Relative potency [31]: 8
pKp [12]: 5.37

The remaining compounds from weak to strong by EC50 [2], led by results:

Kb [19]: 6.46 µM
Kb [1]: 2.82 µM
Kb [20]: 14.1 µM
EC50 [2]: 0.182 µM
Kb [21]: > 3.16 µM
Kb [4]: 34.7 µM
Kb [22]: 0.00158 µM and 0.000977 µM
Kb [23]: 0.00912 µM
EC50 [5]: 0.851 µM
Kb ([6]; in the assay text read “at 1-30 nM mepyramine” for “at 100 nM mepyramine”): 0.000776 µM
Kb [24]: 45.7 µM
EC50 [25]: 1.95 µM and 0.309 µM
Kb [9]: > 1.58 µM
Kb [26]: 3.55 µM
Structure (SMILES): NCCc1cnc(CCC(c2ccccc2)c2ccccc2)[nH]1

Kb [1]: 0.933 µM
EC50 [2]: 0.148 µM
pKp [3]: 6.17
Kb [4]: 20 µM
EC50 [5]: 0.355 µM
Kb [6]: 0.00141 µM and 0.00214 µM
Emax [7]: 56 and 62
Kb [8]: 0.00575 µM
Kb [9]: > 0.501 µM
EC50 [10]: 2.29 µM
Structure (SMILES): c1ccc(C(CCc2nc(CCNC3CC3)c[nH]2)c2ccccc2)cc1

Kb [19]: 4.07 µM
Kb [32]: 0.00955 µM
Kb [1]: 3.55 µM
EC50 [2]: 0.0575 µM
Kb [21]: > 1.58 µM
Kb [4]: 12.6 µM
Kb [22]: 0.00178 µM
EC50 [5]: 0.158 µM
Kb [6]: 0.000741 µM and 0.00135 µM
Kb [24]: 14.5 µM
EC50 [25]: 0.0776 µM
Kb [9]: > 1.58 µM
Kb [26]: 5.75 µM
EC50 [10]: 0.49 µM
Structure (SMILES): CNCCc1cnc(CCC(c2ccccc2)c2ccccc2)[nH]1
